Assay outcomes: PubChem, SRMLSC
H69AR inhibit – proliferation blockers of H69AR lung cancer cells, primary screen, cell-based, human, 86K library; H69AR lung tumor viability, ATP luminescence, 72 h; active compounds read low; viability, % at 10 µM; 85,000 compounds, 6% hits; AID 598, 2007;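 active means viability at or below 40%; inactive means viability above 40%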;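 further: multidrug resistant small cell line overexpressing MRP-1 efflux transporter; 100% = mean luminescence of untreated control wells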
Lung fibro prol – antiproliferative effect on LL 47 fibroblasts – human, LL 47 cells, CellTiter-Glo luminescence, primary screen; LL 47 human lung fibroblast viability, ATP luminescence; active compounds read low; viability, % at 10 µM; AID 719, 2007; 85,000 compounds, 1.1% hits;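 active means viability at or below 50% in the single dose screen; inactive means viability above 50%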;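 further: compound exposure lasted 72 h before the ATP readout; 100% = median luminescence of untreated cell-only wells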
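Times – overnight cell rest, 72 h compound treatment at 37 °C · Test system – human lung fibroblast line LL 47, low passage · Amount – 1,150 cells in each well · Controls – cell-only wells, no compound · Doses – 0.1% DMSO in all compound wells · Measured by – CellTiter-Glo luminescence · Buffer or medium – IMEM plus 15% FBS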
HUVEC inhibit – inhibitors of HUVEC proliferation, primary screen, cell-based, 384-well | CellTiter-Glo luminescence, 72 h; active compounds read low | viability, % at 10 µM (by protocol) | 86,000 compounds, 1.1% hits;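 active means viability at or below 30%; inactive means viability above 30%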;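 further: 100% = median luminescence of DMSO-only cell control wells on each plate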
HCT116 PTEN-null – growth suppression of PTEN-null HCT116, primary screen, cell-based, CellTiter-Glo; HCT116 PTEN-null viability, 60 h; active compounds read low; viability, % at 10 µM; 140,000 compounds, 1.2% hits;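 active means viability at or below a set limit, 4 SD under the median of all tested compounds, cut at about 3.7% in these data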;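 further: PTEN knockout HCT116 line with beta catenin targeted HCT116 as companion control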
bCat KO growth – primary screen for growth suppressors in beta-catenin knockout HCT116 cells (colon tumor, human) | viability, % at 10 µM | HCT116 beta-catenin knockout viability, CellTiter-Glo, 60 h; active compounds read low | 140,000 compounds, 1.5% hits;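 active means viability at or under a set limit, the compound median less 4 SD, cut at about 6% in these data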;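 further: 0% = Hyamine 1622 control at 20 µM and 100% = untreated cell control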
The depositor's hits bear a star; nt = not tested or not shown. The full list was thinned out, with hits kept by preference.

SMILES | H69AR inhibit | Lung fibro prol | HUVEC inhibit | HCT116 PTEN-null | bCat KO growth
COc1ccc(-n2nnnc2SCC#CCO)cc1 | 17.9* | 100.4 | 54.2 | 86.2 | 88.0
COc1ccc(Cn2c(-c3ccc(C)cc3)c[n+]3ccccc23)cc1 | nt | nt | nt | 16.1 | 13.3
O=C(CCl)N1N=C(c2ccco2)CC1c1cccs1 (configuration not stated) | nt | nt | nt | 1.9* | 3.2*
O=C(Nc1ccccc1)Nc1nccs1 | 88.5 | 96.9 | 79.0 | 80.6 | 78.6
CN1CCc2c(sc3c2C(=O)NC(c2cccs2)N3)C1 (configuration not stated) | 96.9 | 120.9 | 94.1 | 91.9 | 89.5
CNC(=O)CN(C1CCCCC1)S(=O)(=O)c1ccc(OC)c(Cl)c1 | 94.5 | 106.4 | 91.5 | 101.5 | 94.1
CCOc1ccccc1NC(=O)COC(=O)CNS(=O)(=O)c1ccc(C)cc1 | nt | nt | nt | 98.8 | 82.8
CCc1nc(Sc2nc(C)cc(C)n2)c2oc3ccccc3c2n1 | 5.3* | 79.3 | 102.2 | 64.5 | 71.7
O=C(NC1CC2CCC(C1)N2C(=O)NCc1ccccc1)NC12CC3CC(CC(C3)C1)C2 (configuration not stated) | nt | nt | nt | 103.8 | 90.7
O=C(CCNC(=O)c1ccc(Cl)cc1)Nc1c(F)c(F)cc(F)c1F | nt | nt | nt | 89.9 | 85.2
CN(C)CCCN(C(=O)c1ccc2c(c1)CCCC2)c1nc2ccc(Cl)cc2s1 | nt | nt | nt | 2.7* | 3.6*
CCN1CCN(c2cc(C(C)(C)C)nc3c(-c4ccccc4)c(C)nn23)CC1 | 38.4* | 9.8* | 3.2* | 8.9 | 13.1
CCOC(=O)c1c(NC(=O)CSC2=NN3CCCC(=O)N=C3S2)sc2c1CCCCC2 | nt | nt | nt | 48.2 | 45.1
CC1(C)CC(=O)C(C2(O)C(=O)N(Cc3ccccc3)c3ccccc32)CO1 (configuration not stated) | 17.0* | 97.4 | 76.3 | 12.2 | 14.3
Cc1cc(C)c(S(=O)(=O)Nc2cccc3nsnc23)c(C)c1 | 2.5* | 97.9 | 92.5 | 67.9 | 75.5
CCCS(=O)(=O)N1CCN(Cc2ccc3c(c2)c2ccccc2n3CC)CC1 | nt | nt | nt | 74.8 | 72.7
Cc1nc(-c2c(C(F)(F)F)noc2-c2ccc(O)cc2O)cs1 | 88.3 | 99.1 | 109.6 | 83.6 | 75.0
CN1CCN(C2=Cc3ccccc3Sc3cc(F)c(F)cc32)CC1 | 7.1* | 88.7 | 6.7* | 42.9 | 39.7
Clc1ccc(OCc2nc(-c3ccccn3)n[nH]2)cc1 | 2.2* | 81.9 | 57.9 | 37.7 | 52.4
CN(C)c1ccc(N/C=C/C(=O)c2ccc(F)cc2)cc1 | 34.8* | 98.9 | 47.7 | 44.5 | 39.2
O=C(c1sc2cccc(F)c2c1Cl)N1CCN(c2ncccn2)CC1 | nt | nt | nt | 92.0 | 91.7
Cc1ccc(SCC(=O)N2CCOCC2)cc1 | nt | nt | nt | 98.5 | 91.3
CCn1c(=N)c(C(=O)NC)cc2c(=O)n3cccc(C)c3nc21 | 74.6 | 93.2 | 92.0 | nt | nt
CCOC(=O)c1c(C)c(C(=O)Nc2cc(OC)ccc2OC)c(C)n1CC | 95.1 | 58.0 | 55.0 | 30.8 | 29.7
CC1=C(C(=O)OCc2ccc3c(c2)OCO3)C(c2ccccc2)NC(=O)N1 (configuration not stated) | 22.5* | 82.3 | 25.6* | 22.9 | 23.9
SMILES | H69AR inhibit | Lung fibro prol | HUVEC inhibit | HCT116 PTEN-null | bCat KO growth
Cc1csc(NC(=O)Nc2ccc(Cl)cc2)n1 | 100.2 | 94.9 | 92.4 | 90.7 | 84.5
O=Cc1c(Sc2ccccn2)nc2ccccn2c1=O | 21.7* | 102.0 | 85.4 | 81.0 | 77.6
CC(SCC(=O)NC(C)C1CC2CCC1C2)C(=O)O (configuration not stated) | nt | nt | nt | 104.4 | 97.5
CCn1c(CCC(=O)Nc2nc3c(s2)CCCC3)nc2cc(S(=O)(=O)N(C)C)ccc21 | 43.0 | 83.6 | 82.4 | 69.0 | 85.4
COc1ccc(C)cc1N(C(=O)c1ccccc1F)c1nc2ccccc2s1 | nt | nt | nt | 68.9 | 86.4
CCCN1C(=O)SC(CC(=O)Nc2ccccc2C)C1=O (configuration not stated) | 29.7* | 106.3 | 92.9 | 68.5 | 65.5
Cc1cc(C(=O)CN2CCCC(C)C2)c(C)n1-c1ccc(F)cc1 (configuration not stated) | nt | nt | nt | 97.7 | 94.4
CC(=O)c1sc(Nc2nc(C)cc(C)n2)nc1C | 28.6* | 98.5 | 81.3 | 79.3 | 83.8
